Laboratory results: ChEMBL document CHEMBL1268976, “Stereocontrolled facile synthesis and antimicrobial activity of oximes and oxime ethers of diversely substituted bispidines” (2010)
Values after ≈ are worked out from the molar mass of the structure shown.

Legend:
Type in all cases: functional
[1] = test system: Candida parapsilosis; experiment: Antifungal activity against Candida parapsilosis by broth microdilution method; conditions: Lodderomyces parapsilosis
Outline: (§1)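 Fungal panel of Candida albicans, Candida parapsilosis, Aspergillus niger and Cryptococcus neoformans, tested in vitro by standard NCCLS broth microdilution. The yeast susceptibility reference cited is M27-A.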

[2] = test system: Cryptococcus neoformans; experiment: Antimicrobial activity against Cryptococcus neoformans by broth microdilution method; outline: as §1
[3] = test system: Pseudomonas aeruginosa; experiment: Antibacterial activity against Pseudomonas aeruginosa by broth microdilution method
Outline: (§2)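 In vitro broth microdilution following the NCCLS standard for bacteria (M7-A5). The test panel was Bacillus subtilis, Staphylococcus aureus, Klebsiella pneumoniae and Pseudomonas aeruginosa.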

[4] = test system: Candida albicans; experiment: Antifungal activity against Candida albicans by broth microdilution method; outline: as §1
[5] = test system: Pseudomonas aeruginosa; experiment: Ratio of gentamicin MIC90 to compound MIC90 for Pseudomonas aeruginosa
[6] = test system: Bacillus subtilis; experiment: Antibacterial activity against Bacillus subtilis by broth microdilution method; outline: as §2
[7] = test system: Aspergillus niger; experiment: Antifungal activity against Aspergillus niger by broth microdilution method; outline: as §1
[8] = test system: Staphylococcus aureus; experiment: Antibacterial activity against Staphylococcus aureus by broth microdilution method; outline: as §2
[9] = test system: Klebsiella pneumoniae; experiment: Antibacterial activity against Klebsiella pneumoniae by broth microdilution method; outline: as §2
[10] = test system: Klebsiella pneumoniae; experiment: Ratio of compound MIC90 to gentamicin MIC90 for Klebsiella pneumoniae

MIC90 [1] | MIC90 [2] | MIC90 [3] | MIC90 [4] | MIC90 [6] | MIC90 [7] | MIC90 [8] | MIC90 [9] | Structure (SMILES) | Ratio [5] | Ratio [10]
16 µg/mL (≈ 24.3 µM) | 8 µg/mL (≈ 12.2 µM) | 4 µg/mL (≈ 6.08 µM) | 32 µg/mL (≈ 48.6 µM) | 64 µg/mL (≈ 97.3 µM) | 4 µg/mL (≈ 6.08 µM) | > 128 µg/mL | 8 µg/mL (≈ 12.2 µM) | CON=C1C2C(c3ccc(SC)cc3)NC(c3ccc(SC)cc3)C1C(c1ccc(SC)cc1)NC2c1ccc(SC)cc1 (stereo not drawn) | 4 | 4
32 µg/mL (≈ 53.9 µM) | 8 µg/mL (≈ 13.5 µM) | 16 µg/mL (≈ 26.9 µM) | 64 µg/mL (≈ 108 µM) | 64 µg/mL (≈ 108 µM) | 4 µg/mL (≈ 6.74 µM) | > 128 µg/mL | 8 µg/mL (≈ 13.5 µM) | CON=C1C2C(c3ccccc3OC)NC(c3ccccc3OC)C1C(c1ccccc1OC)NC2c1ccccc1OC (stereo not drawn) | – | 4
2 µg/mL (≈ 3.78 µM) | > 128 µg/mL | 4 µg/mL (≈ 7.55 µM) | 64 µg/mL (≈ 121 µM) | 64 µg/mL (≈ 121 µM) | 64 µg/mL (≈ 121 µM) | > 128 µg/mL | 8 µg/mL (≈ 15.1 µM) | CON=C1C2C(c3ccc(C)cc3)NC(c3ccc(C)cc3)C1C(c1ccc(C)cc1)NC2c1ccc(C)cc1 (stereo not drawn) | 4 | 4
> 128 µg/mL | 32 µg/mL (≈ 45.3 µM) | 64 µg/mL (≈ 90.7 µM) | > 128 µg/mL | > 128 µg/mL | 16 µg/mL (≈ 22.7 µM) | > 128 µg/mL | 16 µg/mL (≈ 22.7 µM) | CCCOc1ccc(C2NC(c3ccc(OCCC)cc3)C3C(=NOC)C2C(c2ccc(OCCC)cc2)NC3c2ccc(OCCC)cc2)cc1 (stereo not drawn) | – | 8
